Published values gathered from unrelated publications.
Compare with care: the assays were run in different laboratories.
Cell line: NCI-H226
Observed: cell growth or viability

CCCCC/C=C/C(=O)CCc1ccc(O)c(OC)c1
IC50 (SRB): 18 µM

COc1ccc(-c2ccc(-c3ccc(C(=N)N)nc3)s2)cc1Cl
GI50 (SRB): 1.92 µM

COc1cccc(Oc2ccccc2NC(=O)CNC(=O)c2cccc3ccccc23)c1
GI50 (SRB; 48 h): 2.51 µM

COc1ccccc1/C=C/C(=O)c1ccc(OC)c(S(N)(=O)=O)c1
GI50 (SRB; 48 h): 4 µM

O=C(/C=C/C=C/c1ccc2c(c1)OCO2)N1CCCCC1
IC50 (SRB): 83.7 µM

COc1cc([C@@H]2c3cc4c(cc3[C@@H](O[C@@H]3O[C@@H]5CO[C@@H](C)O[C@H]5[C@H](O)[C@H]3O)[C@H]3COC(=O)[C@H]23)OCO4)cc(OC)c1O
IC50 (MTT; 72 h): 0.39 µM

COc1ccc(C(=O)/C=C/c2cccc(Br)c2)cc1S(N)(=O)=O
inhibition (SRB; 10 µM): 83%

S=C([S][Au-][P+](CCCCCC[P+]([Au-][S]C(=S)n1cccn1)(c1ccccc1)c1ccccc1)(c1ccccc1)c1ccccc1)n1cccn1
GI50 (SRB): 6.63 µM

c1ccc(-c2n(Cc3ccc4ccccc4c3)cc[n+]2Cc2ccc3ccccc3c2)cc1
TGI (SRB): 2.97 µM

COc1ccc(C(=O)/C=C/c2cc3c(cc2Br)OCO3)cc1S(N)(=O)=O
inhibition (SRB; 10 µM): 87%

Cc1n(Cc2ccc3ccccc3n2)cc[n+]1Cc1ccc2ccccc2c1
TGI (SRB): 10.9 µM

O=C1NCCc2[nH]c(-c3ccncc3)cc21
IC50: > 10 µM

COc1ccc(C(=O)/C=C/c2cccc3ccccc23)cc1S(N)(=O)=O
GI50 (SRB; 48 h): 3.1 µM

c1ccc2cc(Cn3cc[n+](Cc4ccc5ccccc5c4)c3)ccc2c1
TGI (SRB): 14.3 µM

COc1ccc(C(=O)/C=C/c2cccc(Cl)c2)cc1S(N)(=O)=O
GI50 (SRB; 48 h): 2.8 µM

CCc1n(Cc2ccc3ccccc3n2)cc[n+]1Cc1ccc2ccccc2n1
TGI (SRB): 30.8 µM

COc1cc(-c2ccc(-c3ccc(C(=N)N)nc3)s2)cc(OC)c1OC
GI50 (SRB): 10.8 µM
